Results reported in ChEMBL document CHEMBL1140159, “Gedunin, a novel hsp90 inhibitor: semisynthesis of derivatives and preliminary structure-activity relationships” (J Med Chem, 2008).

Assays:
SK-BR-3 = assay: Antiproliferative activity against human SKBr3 cells after 72 hrs; type: functional, cell-based; details: SK-BR-3, 72 h
Outline: (§1)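 Cells were grown in a 1:1 Advanced DMEM/F12 mix with nonessential amino acids, 2 mM L-glutamine, penicillin/streptomycin and 10% FBS at 37 °C and 5% CO₂. They were seeded at 2000/well and left to attach overnight, then dosed over a concentration range (1% DMSO final) for 72 h. Viable cells were read by MTS/PMS, normalised to 1% DMSO controls (100%), and IC50 was taken from a nonlinear dose–response fit; three experiments, each in triplicate.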

MCF7 = assay: Antiproliferative activity against human MCF7 cells after 72 hrs; type: functional, cell-based; details: MCF7, 72 h; outline: as §1

| Compound | IC50 (SK-BR-3) [µM] | IC50 (MCF7) [µM] |
| --- | --- | --- |
| CC1(C)C(=O)C=C[C@]2(C)[C@H]3CC[C@@]4(C)[C@@H](c5ccoc5)OC(=O)[C@H]5O[C@]54[C@]3(C)C(=O)C[C@@H]12 | 4.49 | 10.9 |
| CC(=O)O[C@@H]1C[C@H]2C(C)(C)/C(=N/OCc3ccccc3)C=C[C@]2(C)[C@H]2CC[C@@]3(C)[C@@H](c4ccoc4)OC(=O)[C@H]4O[C@]43[C@@]21C | > 100 | > 100 |
| CCO/N=C1\C=C[C@]2(C)[C@H]3CC[C@@]4(C)[C@@H](c5ccoc5)OC(=O)[C@H]5O[C@]54[C@]3(C)[C@H](OC(C)=O)C[C@H]2C1(C)C | > 100 | > 100 |
| CC1(C)C(=O)C=C[C@]2(C)[C@H]3CC[C@@]4(C)[C@@H](c5ccoc5)OC(=O)[C@H]5O[C@]54[C@]3(C)[C@H](OCc3ccccc3)C[C@@H]12 | > 100 | > 100 |
| CC1(C)C(=O)C=C[C@]2(C)[C@H]3CC[C@@]4(C)[C@@H](c5ccoc5)OC(=O)[C@H]5O[C@]54[C@]3(C)[C@H](OC(N)=O)C[C@@H]12 | 7.05 | 9.79 |
| CCCO[C@@H]1C[C@H]2C(C)(C)C(=O)C=C[C@]2(C)[C@H]2CC[C@@]3(C)[C@@H](c4ccoc4)OC(=O)[C@H]4O[C@]43[C@@]21C | 18.1 | 37.3 |
| CC(=O)O[C@@H]1C[C@H]2C(C)(C)C(=O)CC[C@]2(C)[C@H]2CC[C@@]3(C)[C@@H](c4ccoc4)OC(=O)[C@H]4O[C@]43[C@@]21C | > 100 | > 100 |
| CC(=O)O[C@@H]1C[C@H]2C(C)(C)C(O)CC[C@]2(C)[C@H]2CC[C@@]3(C)[C@@H](c4ccoc4)OC(O)[C@H]4O[C@]43[C@@]21C (some centres not stated) | > 100 | > 100 |
| CCO[C@@H]1C[C@H]2C(C)(C)C(=O)C=C[C@]2(C)[C@H]2CC[C@@]3(C)[C@@H](c4ccoc4)OC(=O)[C@H]4O[C@]43[C@@]21C | 12.1 | 14.8 |
| CC(=O)O[C@@H]1C[C@H]2C(C)(C)/C(=N/O)C=C[C@]2(C)[C@H]2CC[C@@]3(C)[C@@H](c4ccoc4)O/C(=N\O)[C@H]4O[C@]43[C@@]21C | 26.5 | 33.2 |
| CO/N=C1\C=C[C@]2(C)[C@H]3CC[C@@]4(C)[C@@H](c5ccoc5)OC(=O)[C@H]5O[C@]54[C@]3(C)[C@H](OC(C)=O)C[C@H]2C1(C)C | > 100 | > 100 |
| CC(=O)O[C@@H]1C[C@H]2C(C)(C)C(=O)C(O)C(O)[C@]2(C)[C@H]2CC[C@@]3(C)[C@@H](c4ccoc4)OC(=O)[C@H]4O[C@]43[C@@]21C (some centres not stated) | > 100 | > 100 |
| CCC(=O)O[C@@H]1C[C@H]2C(C)(C)C(=O)C=C[C@]2(C)[C@H]2CC[C@@]3(C)[C@@H](c4ccoc4)OC(=O)[C@H]4O[C@]43[C@@]21C | > 100 | > 100 |
| CO[C@@H]1C[C@H]2C(C)(C)C(=O)C=C[C@]2(C)[C@H]2CC[C@@]3(C)[C@@H](c4ccoc4)OC(=O)[C@H]4O[C@]43[C@@]21C | 13 | 38.9 |
| CC(=O)O[C@@H]1C[C@H]2C(C)(C)C(O)C=C[C@]2(C)[C@H]2CC[C@@]3(C)C(c4ccoc4)OC(O)[C@H]4O[C@]43[C@@]21C (single isomer, unassigned) | 82.4 | 47.7 |
| CC1(C)C(=O)[C@H]2O[C@H]2[C@]2(C)[C@H]3CC[C@@]4(C)C(c5ccoc5)OC(=O)[C@H]5O[C@]54[C@]3(C)[C@H](O)C[C@@H]12 (single isomer, unassigned) | > 100 | > 100 |
| CC(=O)OC1C=C[C@]2(C)[C@H]3CC[C@@]4(C)C(c5ccoc5)OC(=O)[C@H]5O[C@]54[C@]3(C)[C@H](OC(C)=O)C[C@H]2C1(C)C (single isomer, unassigned) | > 100 | > 100 |
| CC(=O)O[C@@H]1C[C@H]2C(C)(C)C(=O)C3OC(C)(C)OC3[C@]2(C)[C@H]2CC[C@@]3(C)C(c4ccoc4)OC(=O)[C@H]4O[C@]43[C@@]21C (single isomer, unassigned) | > 100 | > 100 |
| CC(=O)O[C@@H]1C[C@H]2C(C)(C)C(O)C=C[C@]2(C)[C@H]2CC[C@@]3(C)C(c4ccoc4)OC(=O)[C@H]4O[C@]43[C@@]21C (single isomer, unassigned) | 47.7 | 54.3 |
| CC1(C)C(=O)C=C[C@]2(C)[C@H]3CC[C@@]4(C)[C@H](c5ccoc5)OC(=O)[C@H]5O[C@]54[C@]3(C)[C@H](O)C[C@@H]12 [DEACETYLGEDUNIN] | 21.1 | 29 |
| CC(=O)O[C@@H]1C[C@H]2C(C)(C)C(=O)C=C[C@]2(C)[C@H]2CC[C@@]3(C)[C@H](c4ccoc4)OC(=O)[C@H]4O[C@]43[C@@]21C [GEDUNIN] | 3.22 | 8.84 |
